Assays:
Type in all cases: biochemical
CPK16 = biological target: T1, CPK16 (Arabidopsis thaliana, UniProt Q7XJR9); assay: Standard filter-based kinetic assay for kinase activity, CPK16
T1 sequence (Q7XJR9 1-571): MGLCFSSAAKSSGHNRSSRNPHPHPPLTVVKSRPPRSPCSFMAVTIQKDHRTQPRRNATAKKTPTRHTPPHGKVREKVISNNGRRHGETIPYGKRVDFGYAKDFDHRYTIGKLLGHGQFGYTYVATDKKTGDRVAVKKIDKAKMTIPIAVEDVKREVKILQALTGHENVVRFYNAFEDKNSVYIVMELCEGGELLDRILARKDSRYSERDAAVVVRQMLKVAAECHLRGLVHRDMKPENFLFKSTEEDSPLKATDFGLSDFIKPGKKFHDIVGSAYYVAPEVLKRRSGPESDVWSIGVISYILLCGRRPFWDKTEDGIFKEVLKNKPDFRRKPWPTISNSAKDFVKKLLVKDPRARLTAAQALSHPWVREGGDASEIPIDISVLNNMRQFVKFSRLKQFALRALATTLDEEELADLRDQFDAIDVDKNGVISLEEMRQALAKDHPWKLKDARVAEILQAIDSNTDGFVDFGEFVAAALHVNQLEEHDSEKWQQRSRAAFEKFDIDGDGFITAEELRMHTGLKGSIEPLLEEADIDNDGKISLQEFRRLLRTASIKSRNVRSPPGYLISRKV

CPK34 = CPK34 (Arabidopsis thaliana, UniProt Q3E9C0); assay: Standard filter-based kinetic assay for kinase activity, CPK34
Summary of the method: (§1)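 Recombinant Arabidopsis CPK, GST-N/6xHis-C fusion, affinity-purified. Reactions used 1 ng/µL kinase and 0.1 mg/mL BSA in Ca²⁺/EGTA-buffered kinase buffer (1.1 mM CaCl₂, 1 mM EGTA). Peptide substrate was 0–200 µM. Started with 50 µM ATP plus 0.375 µCi [γ-³³P]ATP, 12 min at RT. Aliquots went onto P81 paper, were washed in 75 mM phosphoric acid, and counted by scintillation. kcat is in nmol P/min/mg enzyme; KM by Lineweaver–Burk.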

CPK1 = biological target: T2, CPK1 (Arabidopsis thaliana, UniProt Q06850); assay: Standard filter-based kinetic assay for kinase activity, CPK1
T2 sequence (Q06850 1-610): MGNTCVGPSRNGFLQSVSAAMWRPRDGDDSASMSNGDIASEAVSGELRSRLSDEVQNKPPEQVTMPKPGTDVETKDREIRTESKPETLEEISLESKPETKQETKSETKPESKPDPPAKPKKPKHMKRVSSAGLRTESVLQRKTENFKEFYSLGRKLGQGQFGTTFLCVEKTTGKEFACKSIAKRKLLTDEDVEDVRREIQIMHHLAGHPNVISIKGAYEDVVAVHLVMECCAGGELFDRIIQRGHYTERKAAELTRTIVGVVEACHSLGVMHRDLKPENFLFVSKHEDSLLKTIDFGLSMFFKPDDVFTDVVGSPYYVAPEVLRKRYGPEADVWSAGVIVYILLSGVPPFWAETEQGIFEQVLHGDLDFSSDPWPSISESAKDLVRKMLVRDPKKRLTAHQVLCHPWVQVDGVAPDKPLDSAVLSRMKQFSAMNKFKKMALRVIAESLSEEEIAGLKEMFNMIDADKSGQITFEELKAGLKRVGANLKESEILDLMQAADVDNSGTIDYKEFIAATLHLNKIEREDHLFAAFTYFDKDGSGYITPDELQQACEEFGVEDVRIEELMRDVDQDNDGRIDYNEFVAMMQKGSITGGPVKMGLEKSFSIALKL
Summary of the method: as §1

CPK10 = biological target: T3, CPK10 (Arabidopsis thaliana, UniProt Q9M9V8); assay: Standard filter-based kinetic assay for kinase activity, CPK10
T3 sequence (Q9M9V8 1-545): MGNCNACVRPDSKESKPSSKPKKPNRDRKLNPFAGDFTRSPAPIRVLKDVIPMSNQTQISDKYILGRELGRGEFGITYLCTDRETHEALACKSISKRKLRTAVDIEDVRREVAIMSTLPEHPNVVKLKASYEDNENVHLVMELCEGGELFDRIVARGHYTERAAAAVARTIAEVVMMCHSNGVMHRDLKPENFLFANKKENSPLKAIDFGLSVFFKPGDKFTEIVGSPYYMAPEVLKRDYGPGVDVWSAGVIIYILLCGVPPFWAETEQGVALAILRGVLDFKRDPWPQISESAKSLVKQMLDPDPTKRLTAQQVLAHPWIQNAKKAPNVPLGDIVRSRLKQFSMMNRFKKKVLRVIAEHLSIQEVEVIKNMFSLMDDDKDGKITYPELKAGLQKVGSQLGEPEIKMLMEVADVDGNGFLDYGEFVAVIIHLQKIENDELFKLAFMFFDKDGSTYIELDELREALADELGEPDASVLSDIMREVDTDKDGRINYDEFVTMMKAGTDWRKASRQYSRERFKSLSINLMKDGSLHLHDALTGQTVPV
Summary of the method: as §1

[1] = Table 4, independent reaction 1 (first value in cell)
[2] = Table 4, independent reaction 2 (second value in cell)
[3] = Table 5, independent reaction 1 (first value in cell)
[4] = Table 5, independent reaction 2 (second value in cell)

CPK34, sequence (Q3E9C0 whole entry, the tested form may be a part): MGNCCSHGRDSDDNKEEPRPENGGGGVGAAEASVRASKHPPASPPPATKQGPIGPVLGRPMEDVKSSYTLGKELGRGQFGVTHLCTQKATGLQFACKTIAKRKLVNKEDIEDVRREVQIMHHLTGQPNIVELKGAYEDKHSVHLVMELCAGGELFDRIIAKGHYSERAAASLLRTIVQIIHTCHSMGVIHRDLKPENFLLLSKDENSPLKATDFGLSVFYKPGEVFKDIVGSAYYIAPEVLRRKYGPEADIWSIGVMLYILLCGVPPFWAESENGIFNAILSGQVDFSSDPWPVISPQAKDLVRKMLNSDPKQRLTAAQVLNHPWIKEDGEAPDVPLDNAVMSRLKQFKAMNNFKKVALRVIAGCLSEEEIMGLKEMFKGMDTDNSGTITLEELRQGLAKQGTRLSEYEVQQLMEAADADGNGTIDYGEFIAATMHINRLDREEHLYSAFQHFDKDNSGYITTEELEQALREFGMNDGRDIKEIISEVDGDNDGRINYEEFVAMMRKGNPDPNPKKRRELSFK

KRFSFKKSFKLSGFSFKK [ach-400, reference compound]
Kcat, CPK16 (CPK16; [1]): 1795 nmol phosphate incorporated/min/mg CPK
Kcat, CPK16 (CPK16; [2]): 1429 nmol phosphate incorporated/min/mg CPK
Kcat, CPK34 (CPK34; [1]): 398 nmol phosphate incorporated/min/mg CPK
Kcat, CPK34 (CPK34; [2]): 541 nmol phosphate incorporated/min/mg CPK

PLARTLSVAGLPGKK [ach-393, Syntide-2, reference compound]
kcat, CPK1 (CPK1; [3]): 362 nmol phosphate incorporated/min/mg enzyme
kcat, CPK1 (CPK1; [4]): 482 nmol phosphate incorporated/min/mg enzyme
Kcat, CPK34 (CPK34; [3]): 155 nmol phosphate incorporated/min/mg enzyme
Kcat, CPK34 (CPK34; [4]): 225 nmol phosphate incorporated/min/mg enzyme
kcat, CPK10 (CPK10; [3]): 252 nmol phosphate incorporated/min/mg enzyme
kcat, CPK10 (CPK10; [4]): 217 nmol phosphate incorporated/min/mg enzyme

RYRRMERTSSMPRAS [jfh-097]
Kcat, CPK16 (CPK16; [1]): 3734 nmol phosphate incorporated/min/mg CPK
Kcat, CPK16 (CPK16; [2]): 2677 nmol phosphate incorporated/min/mg CPK
Kcat, CPK34 (CPK34; [1]): 502 nmol phosphate incorporated/min/mg CPK
Kcat, CPK34 (CPK34; [2]): 718 nmol phosphate incorporated/min/mg CPK

VKIISRIF[S]QRSFRR [jfh-515]
Kcat, CPK16 (CPK16; [1]): 5114 nmol phosphate incorporated/min/mg CPK
Kcat, CPK16 (CPK16; [2]): 4854 nmol phosphate incorporated/min/mg CPK
Kcat, CPK34 (CPK34; [1]): 223 nmol phosphate incorporated/min/mg CPK
Kcat, CPK34 (CPK34; [2]): 231 nmol phosphate incorporated/min/mg CPK

aDFLKRLLSaGMNPN [jfh-597]
kcat, CPK1 (CPK1; [3]): 5790 nmol phosphate incorporated/min/mg enzyme
kcat, CPK1 (CPK1; [4]): 5900 nmol phosphate incorporated/min/mg enzyme
Kcat, CPK34 (CPK34; [3]): 475 nmol phosphate incorporated/min/mg enzyme
Kcat, CPK34 (CPK34; [4]): 614 nmol phosphate incorporated/min/mg enzyme
kcat, CPK10 (CPK10; [3]): 1264 nmol phosphate incorporated/min/mg enzyme
kcat, CPK10 (CPK10; [4]): 1639 nmol phosphate incorporated/min/mg enzyme

Source: PMC3355778 (Frontiers in plant science, 2011)
